Assay outcomes as filed in PubChem BioAssay.
Sampled rows, rich in hits. Any-hit rate of the full collection: about 5.9%.
Measles CPE: compounds protecting cells from measles virus cytopathic effect, primary screen, measles RdRp inhibitor project, single point, MLSMR library, absorbance; hit rate 1.5% among 140,000; protection (pct of control), % at 4 µM; AID 841, 2007; Measles virus-infected cells, CPE protection; in the data active = protection mostly above about 24%, no sharp cut-off; inactive = mostly below about 26%
Phagocytosis inh: inhibitors of macrophage phagocytosis, primary screen, imaging, J774A.1 cells, IgG beads; J774A.1 macrophage IgG-bead phagocytosis; hit rate 0.07% among 110,000; AID 1029, 2008; inhibition, % at 5 µM;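 active = inhibition above the mean of the plate negative controls plus 5 SD, cut at about 13% in these data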;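 also: phagocytic index as fraction of beads internalized from green versus red external bead signal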
Rev-RRE block: HIV-1 Rev-RRE binding inhibitors, primary screen, biochemical, FRET, protein-RNA interaction; P05866; Rev peptide-RRE RNA binding; inhibition, % at 8 µM; hit rate 0.79% among 97,000;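 active = inhibition above the screen-wide mean plus 3 SD, cut at about 35% in these data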
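Assay system: labelled RRE RNA duplex and labelled Rev peptide / Medium: HEPES pH 7.5 salt buffer with EDTA / Reagent: labelled Rev peptide / Schedule: 5 + 15 min at 25 °C / Signal: FRET, excitation 480 nm, emission 540 nm donor and 671 nm acceptor / Benchmarks: DMSO and neomycin B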
Cav3 T inh: Cav3.2 calcium influx blockers – cell-based, Fluo-4 calcium fluorescence, FDSS, MLSMR library, primary screen. Voltage-dependent T-type calcium channel subunit alpha-1H (Homo sapiens), O95180. Cav3.2-expressing cells; hits give low values. B-score at 10 µM. hit rate 4% among 100,000. AID 449739, 2010;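 active = single-dose well whose peak fluorescence ratio is a statistical outlier from its plate by either plate-standardised score or position-corrected B-score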
PTK2B oligo ant: antagonists of Pyk2 self-association, primary screen, Q293 cells, FERM NanoBiT luminescence, HTS | Protein-tyrosine kinase 2-beta (Homo sapiens), Q14289 | hits give low values | z-score (the deposit names both 25 µM and 10 µM) | hit rate 0.83% among 99,000 | AID 1347419, 2020;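 active = Z-score of -3 or lower, scaled per plate to the spread of control and sample wells; inactive = z-score above -3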;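 also: negative z-score means lost luminescence so less FERM oligomerization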
DAT uptake mod: changed hDAT dopamine uptake under cocaine IC80, either direction, primary screen, cocaine antagonist project, cell-based, LLC-PK1 hDAT, [14C]-dopamine uptake, MLSMR; Sodium-dependent dopamine transporter (Homo sapiens), Q01959; LLC-PK1 hDAT cells, [14C]-dopamine uptake with cocaine IC80; actives deviate in either direction; B-score at 10 µM; hit rate 1.3% among 110,000; AID 449768, 2010;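 active = Z score or B-score, a plate-position-corrected score, falls beyond the plate's 99.7% confidence bounds, in either direction; inactive = both scores lie inside the 99.7% bounds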
Of the large screens only hits and unclear results are named; the others gave an inactive call; [ ] = remark or other dose.

O=C(CN1CCN(CC(=O)Nc2ccccc2Cl)CC1)Nc1ccc2c(c1)OCCO2	none (no result: Phagocytosis inh)
Nn1c(SCc2csc(-c3ccccc3)n2)nnc1-c1cccs1	none
Cc1nc2ccccc2c(=O)n1/N=C/c1cn(-c2ccccc2)nc1-c1cccs1	Cav3 T inh -4
CCc1ccc(NC(=O)CSc2nnc(SCC(=O)Nc3ccc(CC)cc3)n2N)cc1	none
CC(C)COc1ccc(CSCCNC(=S)Nc2ccccc2)cc1	Cav3 T inh -4.1
CC1=NC(C(F)(F)F)(C(F)(F)F)C(C#N)=C(C)N1	DAT uptake mod -3.8
C=CCn1c(SCC(=O)N2CCOCC2)nc2scc(-c3ccco3)c2c1=O	Cav3 T inh 3.49 (no result: Rev-RRE block)
C/C(=C\C(=O)c1ccccc1)Nc1ccc2c(c1)OCO2	Measles CPE 30 (no result: Rev-RRE block, Cav3 T inh, PTK2B oligo ant, DAT uptake mod)
Cc1ccc(S(=O)(=O)Nc2cc(C)c(O)c(S(=O)(=O)c3ccc(C)cc3)c2)cc1	Cav3 T inh -3.65 (no result: Phagocytosis inh)
c1coc(CNc2nc(N3CCCCC3)nc3ccccc23)c1	Cav3 T inh -4.3 (no result: Rev-RRE block)
CCOC(=O)c1c(NC(=O)CSc2nnc(-c3ccco3)o2)sc(C)c1C	none (no result: Phagocytosis inh)
O=C(/C=C/c1ccccc1)N1CCN(c2c(Cl)cccc2[N+](=O)[O-])CC1	none (no result: Phagocytosis inh, Rev-RRE block, Cav3 T inh, PTK2B oligo ant, DAT uptake mod)
Cc1nn(CC(=O)Nc2cc(S(=O)(=O)N(C)C)ccc2Cl)c(C)c1[N+](=O)[O-]	Measles CPE 41 (no result: Rev-RRE block, Cav3 T inh, PTK2B oligo ant, DAT uptake mod)
Cc1cc(Cl)ccc1Oc1nccc(N(C)C)c1C#N	Measles CPE 76 (no result: Phagocytosis inh)
O=C1NC(=S)S/C1=C\c1ccc(SCc2ccco2)o1	none (no result: Rev-RRE block, Cav3 T inh, DAT uptake mod)
Cc1cc(N2CCN(c3ccccc3Cl)CC2)n2cc(-c3ccccc3)nc2n1	Measles CPE 30, Cav3 T inh -4.3
C[C@@H]1C=C(C(=O)NCc2nc3ccccc3[nH]2)O[C@H](OCCCCO)C1	none (no result: Measles CPE, Phagocytosis inh, Rev-RRE block, PTK2B oligo ant)
O=C(O)c1oc2ccccc2c1-n1cccc1	Measles CPE 27
COc1ccc(S(=O)(=O)Nc2ccc(S(=O)(=O)Nc3ccc(F)cc3)cc2)cc1C	Cav3 T inh -6.8 (no result: Phagocytosis inh)
Cc1cc(C)nc(SCC(=O)Nc2ccc(Br)cn2)n1	Measles CPE 18.0
Cc1cc(C(=O)N/N=C/c2ccccc2Br)no1	none
C=CCn1c2ccccc2c2nnc(SCC(=O)Nc3c(C)n(C)n(-c4ccccc4)c3=O)nc21	Cav3 T inh 3.79, DAT uptake mod 2.97
COc1ccc(OC)c(C(c2nnnn2CCc2ccccc2)N2CCN(c3ccccc3)CC2)c1 (configuration not stated)	none (no result: Phagocytosis inh)
O=C(c1cc2sccc2n1Cc1ccccc1)N1CCCc2ccccc21	Cav3 T inh -6.8
Cc1ccc(S(=O)(=O)NCCNC(=O)N2CCOCC2)cc1	none
CCc1ccccc1NC(=O)COc1cccc2ccc(C)nc12	none (no result: Rev-RRE block, Cav3 T inh, PTK2B oligo ant, DAT uptake mod)
COC(=O)CSc1nc2cc(C)ccc2cc1C#N	none
COC(=O)NNC(=O)c1ccc(C)c(Br)c1	none (no result: Rev-RRE block, Cav3 T inh, PTK2B oligo ant, DAT uptake mod)
CCOc1ccc(S(=O)(=O)N2CCN(C(=O)c3cc4c(s3)CCCC4)CC2)cc1	none (no result: Rev-RRE block, Cav3 T inh, DAT uptake mod)
N#CC1(C#N)C2=C(CCCC2)NC(c2ccccc2)C1(C#N)C#N (configuration not stated)	Rev-RRE block 47 (no result: PTK2B oligo ant)
CC(NC(=O)c1cc2c(s1)CCCC2)C(C)(C)C (configuration not stated)	none
CC(=O)N(CCC(c1ccccc1)c1ccco1)Cc1cccs1 (configuration not stated)	Cav3 T inh -7.4 (no result: Phagocytosis inh)
CC(NCc1ccc(N(C)C)cc1)C1CC2CCC1C2 (configuration not stated)	none
COc1cc2[nH]c(=O)n(CCCCCC(=O)N3CCN(c4ccccc4)CC3)c(=O)c2cc1OC	DAT uptake mod 3.5
COc1ccc(Nc2nc(-c3sc(N)nc3C)cs2)cc1	none
CCCN1C2=NCCN2c2ccccc21	Measles CPE 45
COc1ccc(/C=C/C(=O)OCC(=O)Nc2ccc(Cl)c(S(=O)(=O)N(C)C)c2)cc1OC	none (no result: Phagocytosis inh, Rev-RRE block, Cav3 T inh, PTK2B oligo ant, DAT uptake mod)
Cc1ccc(C)c(S(=O)(=O)C(C#N)c2nc3ccccc3nc2N2CC(C)OC(C)C2)c1 (configuration not stated)	Cav3 T inh -5.66
O=C(CN1CCC(Cc2ccccc2)CC1)Nc1ccc2c(c1)OCCO2	Cav3 T inh -4.1 (no result: PTK2B oligo ant)
O=C(CN(Cc1ccc(Cl)c(Cl)c1)S(=O)(=O)c1ccccc1)N/N=C\c1ccc2c(c1)OCO2	none
Oc1ccc(C[C@@H]2CNC(=S)N2CCCCC2CCCCC2)cc1	none (no result: Measles CPE, Phagocytosis inh, Rev-RRE block, PTK2B oligo ant)
CCC(=O)N(CCC(c1ccco1)c1ccccc1OC)Cc1cccs1 (configuration not stated)	Cav3 T inh -5.8
CC1CCN(C(=O)/C(=C/c2ccccc2Cl)c2ccccc2)CC1	Cav3 T inh -9.1, PTK2B oligo ant -3.9
COC(=O)c1sc(N)c(C(=O)OC)c1COC(=O)CCNS(=O)(=O)c1ccc(C)cc1	none (no result: Rev-RRE block, Cav3 T inh, PTK2B oligo ant, DAT uptake mod)
COc1ccc(C[C@H]2c3cc(O)c(OC)cc3CC[N+]2(C)[O-])cc1O (some centres not stated)	none (no result: Measles CPE, Phagocytosis inh, Rev-RRE block, PTK2B oligo ant)
O=C1C2C(c3ccccc3)C=CC(c3ccccc3)C2C(=O)N1CCCO (configuration not stated)	none
Cc1ccc(SC(C)C(=O)Nc2cccc(N(C)S(C)(=O)=O)c2)cc1 (configuration not stated)	Measles CPE 32.9
CC(C)(C)NC(=O)C(c1c[nH]c2ccccc12)N(C(=O)Cn1nnc(-c2ccc(F)cc2)n1)c1cccc(O)c1 (configuration not stated)	none (no result: Rev-RRE block, Cav3 T inh, PTK2B oligo ant, DAT uptake mod)
CCC(Sc1nc2c(cnn2-c2ccc(Cl)cc2)c(=O)[nH]1)C(=O)OC (configuration not stated)	none (no result: Rev-RRE block, PTK2B oligo ant)
COc1ccc2nc(N3CCCC3)c(C#N)cc2c1	Rev-RRE block 46.8, Cav3 T inh -3.56
O=C(O)C(c1ccccc1)C1(O)CCCC1 (configuration not stated)	DAT uptake mod 1.7 (no result: Cav3 T inh)
CCCc1cc(=O)oc2cc(C)cc(O)c12	none
O=C(NC1CCCC1)C(c1ccccn1)N(C(=O)c1csnn1)C1CC1 (configuration not stated)	Measles CPE 86
Cc1cc(C)c(C(CC(=O)c2cccs2)C(C#N)C#N)c(C)c1 (configuration not stated)	none (no result: Phagocytosis inh, Rev-RRE block, Cav3 T inh, PTK2B oligo ant, DAT uptake mod)
CO/N=C(/CNC(=O)c1ccc(Cl)cc1Cl)c1ccc(Cl)cc1	none (no result: Phagocytosis inh, Cav3 T inh, DAT uptake mod)
CCN(C1CCCCC1)S(=O)(=O)c1ccc(OC)c(C)c1	Cav3 T inh -6.27
COc1ccc(Cc2nnc(N/N=C/c3ccc(O)cc3O)[nH]c2=O)cc1OC	none (no result: Measles CPE, Rev-RRE block, Cav3 T inh, PTK2B oligo ant, DAT uptake mod)
